From paper PMC8694313 (RSC Advances, 2021)
In brackets after ≈: the same amount, converted by molar mass.

What was measured:
RAW 264.7 cells [1] = test: MTT assay, LPS-induced inflammation in RAW 264.7; type: cell-based, murine; settings: RAW 264.7, pre-treatment 100 μM and 200 μM, then LPS; Fig. 4
How it was run: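 Mouse RAW 264.7 macrophages kept in high-glucose DMEM with 10% heat-inactivated FBS and 1% penicillin–streptomycin at 37 °C, 5% CO2. Cells seeded at 5 × 10^5 cells per mL, pretreated 1 h with test compound (100 or 200 μM), then stimulated with […] for 24 h. Medium replaced; 0.5 mg mL−1 MTT for 3 h; formazan dissolved in DMSO; OD read at 540 nm. Percent inflammation derived by subtracting percent viability relative to control.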

COX-1 = target: T1, COX-1 (Ovis aries, UniProt P05979); test: Colorimetric COX; type: biochemical, ovine; settings: read-out: % inhibition of COX, COX-1
T1 sequence (P05979 25-600): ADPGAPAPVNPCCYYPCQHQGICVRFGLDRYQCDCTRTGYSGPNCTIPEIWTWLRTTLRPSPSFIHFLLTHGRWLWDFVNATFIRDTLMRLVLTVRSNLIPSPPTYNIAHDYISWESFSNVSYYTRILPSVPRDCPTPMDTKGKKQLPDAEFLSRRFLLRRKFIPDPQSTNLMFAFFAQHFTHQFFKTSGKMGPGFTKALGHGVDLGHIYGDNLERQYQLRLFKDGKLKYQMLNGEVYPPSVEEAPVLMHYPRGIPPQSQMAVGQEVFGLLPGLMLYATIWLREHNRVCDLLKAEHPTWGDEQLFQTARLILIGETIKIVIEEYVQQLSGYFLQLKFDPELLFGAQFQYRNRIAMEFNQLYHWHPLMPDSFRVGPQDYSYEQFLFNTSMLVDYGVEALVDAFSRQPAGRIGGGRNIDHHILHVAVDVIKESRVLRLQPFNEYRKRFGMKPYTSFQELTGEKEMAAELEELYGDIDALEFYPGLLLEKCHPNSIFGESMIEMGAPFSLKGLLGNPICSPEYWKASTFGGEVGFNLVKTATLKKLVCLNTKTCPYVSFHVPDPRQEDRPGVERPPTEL

Aspergillus niger = test: In vitro antifungal MIC, poison plate technique; type: cell-based
Aspergillus flavus = test: In vitro antifungal MIC, poison plate technique; type: cell-based
Rhizopus arrhizus = test: In vitro antifungal MIC, poison plate technique; type: cell-based
Pseudomonas aeruginosa = test: In vitro antibacterial MIC determination; type: cell-based
How it was run: (§1)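 Bacteria grown on nutrient agar, subcultured to log phase in nutrient broth, then diluted in sterile saline to about 10^5–10^6 CFU mL−1. Test compounds diluted in acetone, DMSO or diethyl ether (ether preferred). Saturated disks placed on spread-plated inoculum and incubated at 37 °C for 24 h. MIC determined across different compound concentrations, with streptomycin as standard.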

[2] = test system: carrageenan-induced paw edema; test: Carrageenan induced hind paw edema assay; type: in vivo; settings: rat, 100 mg kg^−1 p.o., mean ± SEM
How it was run: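 Rats, six per group, acclimatized one week (25 ± 2 °C, 12 h light/dark, standard pellets, water ad libitum). […] Paw volume measured by plethysmometer displacement to the lateral malleolus at 1, 3 and 6 h. Mean ± SEM.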

Staphylococcus aureus = test: In vitro antibacterial MIC determination; type: cell-based
How it was run: as §1

COX-2 = target: T2, COX-2 (Ovis aries, UniProt P79208); test: Colorimetric COX; type: biochemical, ovine; settings: read-out: % inhibition of COX, COX-2
T2 sequence (P79208 17-603): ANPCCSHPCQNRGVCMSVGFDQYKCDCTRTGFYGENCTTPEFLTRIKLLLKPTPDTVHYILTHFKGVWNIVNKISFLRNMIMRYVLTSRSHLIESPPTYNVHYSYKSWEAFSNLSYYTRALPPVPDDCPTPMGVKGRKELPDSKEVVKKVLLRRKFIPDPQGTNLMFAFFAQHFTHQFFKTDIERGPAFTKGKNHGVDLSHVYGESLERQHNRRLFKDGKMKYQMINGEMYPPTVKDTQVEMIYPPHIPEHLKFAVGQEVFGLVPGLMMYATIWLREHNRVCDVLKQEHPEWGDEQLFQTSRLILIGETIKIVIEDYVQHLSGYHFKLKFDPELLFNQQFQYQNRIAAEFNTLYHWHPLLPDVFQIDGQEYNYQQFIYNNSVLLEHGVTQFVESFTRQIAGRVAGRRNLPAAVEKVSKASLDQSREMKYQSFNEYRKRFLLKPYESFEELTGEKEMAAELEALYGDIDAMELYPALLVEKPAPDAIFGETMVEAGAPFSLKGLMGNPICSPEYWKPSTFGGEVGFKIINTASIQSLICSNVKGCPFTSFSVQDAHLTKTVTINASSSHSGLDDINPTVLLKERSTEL

Bacillus subtillis = test: In vitro antibacterial MIC determination; type: cell-based
How it was run: as §1

[3] = test system: cotton pellet induced granuloma; test: Cotton pellets induced granuloma assay; type: in vivo; settings: rat, 100 mg kg^−1 p.o. for 8 d, mean ± SEM
How it was run: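 Two sterile 10 mg cotton pellets implanted ventrally in rats, six per group. […] On day 9 rats were killed under excess ether. Pellets were freed of tissue and weighed wet, then dried at 55 °C for 6 h or to constant weight. Granuloma equals dry weight minus cotton weight. Mean ± SEM.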

Escherichia coli = test: In vitro antibacterial MIC determination; type: cell-based
How it was run: as §1

RAW 264.7 cells [4] = test: Nitrite; type: cell-based, murine; settings: RAW 264.7, 100 μM and 200 μM pre-treatment; Fig. 5
How it was run: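 RAW 264.7 cells (1 × 10^6) seeded in flasks and left to adhere overnight. Pretreated 1 h with test compound (100 or 200 μM), then 100 μM LPS for 24 h at 37 °C, 5% CO2. Supernatant mixed with an equal volume of Griess reagent (0.1% naphthylethylenediamine and 1% sulfanilamide, 1:1, in 5% phosphoric acid) for 10 min in the dark at room temperature; A540 read. Nitrite quantified from a NaNO2 standard curve (0.1–6.25 μM), expressed as μmol NO2−/mg protein. Triplicates.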

Row | Structure (SMILES) | anti-inflammatory activity against LPS induced cell death / inflammation (MTT) (RAW 264.7 cells [1]) | inhibition at 100 µM (COX-1) | inhibition at 200 µM (COX-1) | MIC (Aspergillus niger) | MIC (Aspergillus flavus) | MIC (Rhizopus arrhizus) | MIC (Pseudomonas aeruginosa) | Paw volume ([2]; 1 h after carrageenan) | Paw volume ([2]; 3 h after carrageenan) | Paw volume ([2]; 6 h after carrageenan) | MIC (Staphylococcus aureus) | inhibition at 100 µM (COX-2) | inhibition at 200 µM (COX-2) | MIC (Bacillus subtillis) | Weight, Dry (cotton pellet) [3] | Weight, Wet (cotton pellet) [3] | MIC (Escherichia coli) | inhibition of LPS-induced NO production (RAW 264.7 cells [4])
1 | O=S(=O)(NC[C@@H](O)[C@@H]1CCc2cc(F)ccc2O1)c1cccc(C(F)(F)F)c1 [Compound 8e, N-((R)-2-((S)-6-Fluorochroman-2-yl)-2-hydroxyethyl)-3-(trifluoromethyl)benzenesulfonamide] | strong anti-inflammatory activity | 48.4 ± 0.84% | 71.55 ± 0.15% | 11.7 ± 0.35 µg/mL (≈ 27.9 µM) | 14.1 ± 0.55 µg/mL (≈ 33.6 µM) | 16.6 ± 0.52 µg/mL (≈ 39.7 µM) | 26.7 ± 0.88 µg/mL (≈ 63.7 µM) | 0.68 ± 0.96 mL | 0.74 ± 0.29 mL | 1.19 ± 0.65 mL | 20.4 ± 0.62 µg/mL (≈ 48.7 µM) | 35.55 ± 0.22% | 57.72 ± 0.36% | 19.7 ± 0.36 µg/mL (≈ 46.9 µM) | 76.45 ± 1.95 mg | 152.40 ± 1.57 mg | 26.3 ± 0.28 µg/mL (≈ 62.6 µM) | strong inhibition
2 | O=S(=O)(NC[C@@H](O)[C@@H]1CCc2cc(F)ccc2O1)c1ccc(F)cc1F [Compound 8f, N-((R)-2-((S)-6-Fluorochroman-2-yl)-2-hydroxyethyl)-2,4-difluorobenzenesulfonamide] | strong anti-inflammatory activity | 33.9 ± 1.06% | 73.85 ± 0.54% | 15.7 ± 0.69 µg/mL (≈ 40.4 µM) | 16.2 ± 0.82 µg/mL (≈ 41.8 µM) | 19 ± 0.2 µg/mL (≈ 49.2 µM) | 26.8 ± 0.55 µg/mL (≈ 69.3 µM) | 0.62 ± 0.10 mL | 0.86 ± 0.32 mL | 1.10 ± 0.13 mL | 19.9 ± 0.66 µg/mL (≈ 51.3 µM) | 28.7 ± 0.07% | 52.1 ± 0.78% | 16.2 ± 0.94 µg/mL (≈ 41.9 µM) | 70.66 ± 2.33 mg | 139.82 ± 2.42 mg | 24.1 ± 1.02 µg/mL (≈ 62.1 µM) | strong inhibition
